# In ChEMBL document CHEMBL1132144, “Synthesis of 9-O-substituted derivatives of 9-hydroxy-5, 6-dimethyl-6H-pyrido[4,3-b]carbazole-1-carboxylic acid (2-(dimethylamino)ethyl)amide and their 10- and 11-methyl analogues with improved antitumor activity” (J Med Chem, 1999):
# pIC50: −log10 of the molar value. Where “and” joins values, the source holds several entries; their conditions need not be identical. Equal entries are not always repeated.
# Experiments:
# B16 = assay: Inhibition of murine B16 melanoma cell proliferation measured by the MTT assay; assay type: functional, cell-based; conditions: Mus musculus
# How it was run: (§1)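 Murine L1210 leukemia and B16 melanoma cells were grown in RPMI 1640 with 10% fetal calf serum, 2 mM L-glutamine, penicillin/streptomycin and 10 mM HEPES (pH 7.4). Cells were exposed to nine serial drug dilutions in triplicate for about four doubling times (L1210 48 h, B16 96 h), then read by microculture tetrazolium (MTT) assay. IC50 is the concentration halving optical density versus untreated controls, averaged over ≥2 independent experiments.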
# L1210 = assay: Inhibition of murine L1210 leukemia cell proliferation measured by the MTT assay; assay type: functional, cell-based; conditions: Mus musculus; how it was run: as §1
# Mus musculus [1] = assay: Long-term survivors among 6 mice infected with P388 leukemia, scored on day 60 at 80 mg/kg dose; assay type: functional
# How it was run: (§2)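 B6D2F1 mice in groups of 6–7 were inoculated ip on day 0 with 10^6 P388 cells. Dihydrochloride salts were dissolved in water and given iv on day 1 or on days 1, 5 and 9. Doses ranged from a low nontoxic dose to a toxic one. Long-term survivors were counted at day 60.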
# Mus musculus [2] = assay: Percent median survival time of mice intraperitoneally injected with P388 leukemia was determined from tested at 80 mg/kg at day1,5,9 dose to that of control; assay type: functional; conditions: route intraperitoneal
# How it was run: (§3)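 P388 leukemia in B6D2F1 mice (groups of 6–7), 10^6 cells inoculated ip on day 0. Dihydrochloride salts were dissolved in water and given iv on day 1 or on days 1, 5, 9. Three doses were tested, then five if active. %T/C = median survival treated/control × 100, reported at the optimal dose (no toxic death, weight loss <20%), from one or two representative experiments.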
# Mus musculus [3] = assay: Percent median survival time of mice intraperitoneally injected with P388 leukemia was determined from tested at 160 mg/kg at day1 dose to that of control; assay type: functional; how it was run: as §3
# Mus musculus [4] = assay: Long-term survivors among 6 mice infected with P388 leukemia, scored on day 60 at 160 mg/kg dose; assay type: functional; how it was run: as §2
# Mus musculus [5] = assay: Percent median survival time of mice injected with B16 melanoma, at a intraperitoneal compound dose of 20 mg/kg
# Mus musculus [6] = assay: Long-term survivors among 6 mice infected with P388 leukemia, scored on day 90 at 20 mg/kg dose; assay type: functional
# Mus musculus [7] = assay: Long-term survivors among 6 mice infected with P388 leukemia, scored on day 60 at 40 mg/kg dose; assay type: functional; how it was run: as §2
# Mus musculus [8] = assay: Percent median survival time of mice intraperitoneally injected with P388 leukemia was determined from tested at 40 mg/kg at day1,5,9 dose to that of control; assay type: functional; conditions: route intraperitoneal; how it was run: as §3
# Mus musculus [9] = assay: Long-term survivors among 7 mice infected with P388 leukemia, scored on day 90 at 10 mg/kg dose; assay type: functional
# Mus musculus [10] = assay: Percent median survival time of mice injected with B16 melanoma, at a intraperitoneal compound dose of 10 mg/kg
# Mus musculus [11] = assay: Long-term survivors among 7 mice infected with B16 melanoma, scored on day 90 at 20 mg/kg dose on day 1; assay type: functional
# Mus musculus [12] = assay: Long-term survivors among 7 mice infected with P388 leukemia, scored on day 60 at 20 mg/kg dose on day 1; assay type: functional
# How it was run: (§4)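 B6D2F1 mice in groups of 6–7 received 10^6 P388 cells ip on day 0. Dihydrochloride salts dissolved in water were injected iv on day 1 or on days 1, 5 and 9, at three doses and then five. Read-outs were % T/C (median survival treated/control × 100) and long-term survivors on day 60, both at the optimal dose (no toxic death, weight loss <20%).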
# Mus musculus [13] = assay: Percent median survival time of mice injected with P388 leukemia, at a subcutaneous compound dose of 10 mg/kg; assay type: functional
# Mus musculus [14] = assay: Percent median survival time of mice injected with P388 leukemia, at a subcutaneous compound dose of 20 mg/kg; assay type: functional
# Mus musculus [15] = assay: Percent median survival time of mice injected with B16 melanoma, at a intraperitoneal compound dose of 5 mg/kg
# Mus musculus [16] = assay: Long-term survivors among 7 mice infected with B16 melanoma, scored on day 90 at 10 mg/kg dose on day 1; assay type: functional
# Mus musculus [17] = assay: Long-term survivors among 7 mice infected with P388 leukemia, scored on day 60 at 10 mg/kg dose on day 1; assay type: functional; how it was run: as §4
# Mus musculus [18] = assay: Percent median survival time of mice injected with P388 leukemia, at a intravenous compound dose of 5 mg/kg
# Mus musculus [19] = assay: Percent median survival time of mice injected with B16 melanoma, at a intraperitoneal compound dose of 40 mg/kg
# Mus musculus [20] = assay: Long-term survivors among 7 mice infected with B16 melanoma, scored on day 90 at 40 mg/kg dose on day 1; assay type: functional
# Mus musculus [21] = assay: Long-term survivors among 7 mice infected with P388 leukemia, scored on day 60 at 40 mg/kg dose on day 1; assay type: functional; how it was run: as §4
# Mus musculus [22] = assay: Percent median survival time of mice injected with P388 leukemia, at a intravenous compound dose of 40 mg/kg
# Mus musculus [23] = assay: Percent median survival time of mice injected with P388 leukemia, at a subcutaneous compound dose of 10 mg/kg on day 1; assay type: functional
# Mus musculus [24] = assay: Percent median survival time of mice injected with P388 leukemia, at a subcutaneous compound dose of 10 mg/kg on day 1, 5, 9; assay type: functional
# Mus musculus [25] = assay: Long-term survivors among 14 mice infected with P388 leukemia, scored on day 60 at 40 mg/kg dose on day 1; assay type: functional; how it was run: as §2
# Mus musculus [26] = species on record: Mus musculus; assay: Long-term survivors among 14 mice infected with B16 melanoma, scored on day 90 at optimal dose on days 1-9
# Mus musculus [27] = assay: Long-term survivors among 14 mice infected with P388 leukemia, scored on day 60 at 320 mg/kg dose on day 1; assay type: functional; how it was run: as §2
# Mus musculus [28] = species on record: Mus musculus; assay: Long-term survivors among 14 mice infected with B16 melanoma, scored on day 90 at optimal dose on days 1-9; remark: listed apart in the source
# Mus musculus [29] = assay: Percent median survival time of mice injected with P388 leukemia, at a intravenous compound dose of 80 mg/kg
# Mus musculus [30] = assay: Percent median survival time of mice injected with P388 leukemia, at a intravenous compound dose of 320 mg/kg
# Mus musculus [31] = assay: Long-term survivors among 6 mice infected with P388 leukemia, scored on day 60 at 20 mg/kg dose; assay type: functional; how it was run: as §2
# Mus musculus [32] = assay: Percent median survival time of mice intraperitoneally injected with P388 leukemia was determined from tested at 20 mg/kg at day1,5,9 dose to that of control; assay type: functional; conditions: route intravenous; how it was run: as §3
# Mus musculus [33] = assay: Percent median survival time of mice intraperitoneally injected with P388 leukemia was determined from tested at 40 mg/kg at day1 dose to that of control; assay type: functional; conditions: route intraperitoneal; how it was run: as §3
compound,measurement,setting,value
Cc1c2ccnc(C(=O)NCCN(C)C)c2cc2c3cc(OC(=O)N4CCN(C)CC4)ccc3n(C)c12,pIC50,B16,5.61
same,pIC50,L1210,5.89
same,LTS,Mus musculus [1],0
same,T/C,Mus musculus [2],134%
same,T/C,Mus musculus [3],146%
same,LTS,Mus musculus [4],0
same,T/C,Mus musculus [5],159%
Cc1c2ccnc(C(=O)NCCN(C)C)c2cc2c3cc(OS(C)(=O)=O)ccc3n(C)c12,pIC50,B16,6.11
same,pIC50,L1210,6.06
same,LTS,Mus musculus [6],0
same,LTS,Mus musculus [7],0
same,T/C,Mus musculus [3],96%
same,T/C,Mus musculus [8],106%
same,LTS,Mus musculus [4],0
same,T/C,Mus musculus [5],142%
Cc1c2ccnc(C(=O)NCCN(C)C)c2cc2c3cc(OP(=O)(O)O)ccc3n(C)c12,pIC50,B16,8.39
same,pIC50,L1210,7.30
same,LTS,Mus musculus [9],0
same,LTS,Mus musculus [7],1
same,T/C,Mus musculus [3],239%
same,T/C,Mus musculus [8],405%
same,LTS,Mus musculus [4],1
same,T/C,Mus musculus [10],171%
COC(=O)CCCC(=O)Oc1ccc2c(c1)c1cc3c(C(=O)NCCN(C)C)nccc3c(C)c1n2C,pIC50,B16,8.15
same,pIC50,L1210,8.27
same,LTS,Mus musculus [11],0
same,LTS,Mus musculus [12],0
same,T/C,Mus musculus [13],158%
same,T/C,Mus musculus [14],145%
same,T/C,Mus musculus [15],144%
CCCCCCCCCCCCN(C)C(=O)Oc1ccc2c(c1)c1cc3c(C(=O)NCCN(C)C)nccc3c(C)c1n2C,pIC50,B16,5.49
same,pIC50,L1210,5.54
same,LTS,Mus musculus [16],0
same,LTS,Mus musculus [17],0
same,T/C,Mus musculus [13],103%
same,T/C,Mus musculus [18],100%
same,T/C,Mus musculus [19],115%
CCOC(=O)CCNC(=O)Oc1ccc2c(c1)c1cc3c(C(=O)NCCN(C)C)nccc3c(C)c1n2C,pIC50,B16,8.24
same,pIC50,L1210,7.79
same,LTS,Mus musculus [20],0
same,LTS,Mus musculus [21],0
same,T/C,Mus musculus [14],95%
same,T/C,Mus musculus [22],97%
same,T/C,Mus musculus [10],115%
Cc1c2ccnc(C(=O)NCCN(C)C)c2cc2c3cc(OC(=O)CCCCC4CCSS4)ccc3n(C)c12 (centres undefined),pIC50,B16,7.85
same,pIC50,L1210,6.93
same,LTS,Mus musculus [16],0
same,LTS,Mus musculus [17],0
same,T/C,Mus musculus [13]; 10 mg/kg,118% and 129%
same,T/C,Mus musculus [15],140%
Cc1c2ccnc(C(=O)NCCN(C)C)c2cc2c3cc(OC(=O)CCCCC(=O)OCc4ccccc4)ccc3n(C)c12,pIC50,B16,7.23
same,pIC50,L1210,6.96
same,LTS,Mus musculus [11],0
same,LTS,Mus musculus [12],0
same,T/C,Mus musculus [13],128%
same,T/C,Mus musculus [14],124%
same,T/C,Mus musculus [19],102%
Cc1c2ccnc(C(=O)NCCN(C)C)c2cc2c3cc(OC(=O)NCCCC(=O)OCc4ccccc4)ccc3n(C)c12,pIC50,B16,7.53
same,pIC50,L1210,6.52
same,LTS,Mus musculus [11],0
same,LTS,Mus musculus [12],0
same,T/C,Mus musculus [13],93%
same,T/C,Mus musculus [14],103%
same,T/C,Mus musculus [19],96%
Cc1c2ccnc(C(=O)NCCN(C)C)c2cc2c3cc(OC(=O)N4CCOCC4)ccc3n(C)c12,pIC50,B16,5.75
same,pIC50,L1210,6.19
same,LTS,Mus musculus [1],0
same,T/C,Mus musculus [2],196%
same,T/C,Mus musculus [3],149%
same,LTS,Mus musculus [4],0
same,T/C,Mus musculus [5],139%
CCCCCCCCC(=O)Oc1ccc2c(c1)c1cc3c(C(=O)NCCN(C)C)nccc3c(C)c1n2C,pIC50,B16,7.68
same,pIC50,L1210,7.51
same,LTS,Mus musculus [16],0
same,LTS,Mus musculus [17],0
same,T/C,Mus musculus [23],131%
same,T/C,Mus musculus [24],147%
same,T/C,Mus musculus [10],160%
CCCCCCCCCCCCCC(=O)Oc1ccc2c(c1)c1cc3c(C(=O)NCCN(C)C)nccc3c(C)c1n2C,pIC50,B16,6.71
same,pIC50,L1210,6.67
same,LTS,Mus musculus [25],0
same,T/C,Mus musculus [13],153%
same,LTS,Mus musculus [26],1
same,T/C,Mus musculus [22],176%
same,T/C,Mus musculus [10],166%
CCCCCCCCCCCCNC(=O)Oc1ccc2c(c1)c1cc3c(C(=O)NCCN(C)C)nccc3c(C)c1n2C,pIC50,B16,5.64
same,pIC50,L1210,6.09
same,LTS,Mus musculus [16],0
same,LTS,Mus musculus [17],0
same,T/C,Mus musculus [23],104%
same,T/C,Mus musculus [24],107%
same,T/C,Mus musculus [19],133%
Cc1c2ccnc(C(=O)NCCN(C)C)c2cc2c3cc(OC(=O)CCCCCC(=O)O)ccc3n(C)c12,pIC50,B16,8.49
same,pIC50,L1210,8.43
same,LTS,Mus musculus [27],5
same,LTS,Mus musculus [28],1
same,T/C,Mus musculus [29],>600%
same,T/C,Mus musculus [30],>600%
same,T/C,Mus musculus [10],246%
Cc1c2ccnc(C(=O)NCCN(C)C)c2cc2c3cc(OC(=O)Cc4ccccc4)ccc3n(C)c12,pIC50,B16,7.65
same,pIC50,L1210,7.57
same,LTS,Mus musculus [16],0
same,LTS,Mus musculus [17],0
same,T/C,Mus musculus [23],125%
same,T/C,Mus musculus [24],157%
same,T/C,Mus musculus [15],147%
COc1ccc2c(c1)c1cc3c(C(=O)NCCN(C)C)nccc3c(C)c1n2C,pIC50,B16,6.48
same,pIC50,L1210,6.26
same,LTS,Mus musculus [9],0
same,LTS,Mus musculus [7],0
same,LTS,Mus musculus [31],0
same,T/C,Mus musculus [32],96%
same,T/C,Mus musculus [33],94%
same,T/C,Mus musculus [10],126%
